From ChEMBL document CHEMBL1147232, “An anxiolytic-like effect of Ginkgo biloba extract and its constituent, ginkgolide-A, in mice” (J Nat Prod, 2003) come the findings set out here.

The subject of data set [1] is Mus musculus. Description: Anxiolytic-like activity in ddY mouse assessed as number of shocks per hour at 5 mg/kg, po administered 30 mins before test by discrete shuttle avoidance test. The class given is functional. In outline:
(§1)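 Well-trained male ddY mice with stable baselines (150-250 shuttles/h, under 10 shocks) had 60-min discrete shuttle avoidance sessions of 120 trials, dosed orally 30 min before. Shuttles and shocks per hour counted. Drug tests at 3-4 day intervals, mice reused; 10 mice per group; mean ± SEM; one-way ANOVA with Student-Newman-Keuls.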

In data set [2] the test system is Mus musculus. Briefly: Anxiolytic-like activity in ddY mouse assessed as number of shocks per hour at 1 mg/kg, po administered 30 mins before test by discrete shuttle avoidance test. The class given is functional. The method in brief: as §1
Data set [3] relates to Mus musculus. Briefly: Anxiolytic-like activity in ddY mouse assessed as time spent in open-sided arms at 1 mg/kg, po for 2 days measured 24 hrs after final drug administration by elevated plus-maze test. The class given is functional. In outline: (§2)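 Elevated plus-maze with two walled arms (6 × 30 × 10 cm); time (s) in the open-sided arms recorded 24 h after the last of daily oral doses given for the stated number of days. Male ddY mice, 7 weeks, drug-naive, used once. Mean ± SEM; ANOVA with Student-Newman-Keuls.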

In data set [4] the test system is Mus musculus. Briefly: Anxiolytic-like activity in ddY mouse assessed as time spent in open-sided arms at 1 mg/kg, po for 4 days measured 24 hrs after final drug administration by elevated plus-maze test. The class given is functional.
In data set [5] the test system is Mus musculus. Description: Anxiolytic-like activity in ddY mouse assessed as ambulatory activity at 1 mg/kg, po for 1 day measured after 1 hr assessed per 5 mins by tilting type ambulometer test. The class given is functional. In outline: (§3)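 Ambulatory activity counted for 5 min on a tilting ambulometer immediately after the maze. 10 mice per group; mean ± SEM; one-way ANOVA with Student-Newman-Keuls.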

Data set [6] deals with Mus musculus. Description: Toxicity in ddY mouse assessed as induction of muscle relaxation at 1 mg/kg, po after 1 to 3 hrs. On the set-up: dose 1 mg/kg, route oral. Conditions: in vivo. The class given is organism-based.
The test system of data set [7] is Mus musculus. Description: Anxiolytic-like activity in ddY mouse assessed as ambulatory activity at 1 mg/kg, po for 4 days measured 24 hrs after final drug administration assessed per 5 mins by tilting type ambulometer test. The class given is functional.
The test system of data set [8] is Mus musculus. Description: Anxiolytic-like activity in ddY mouse assessed as pentobarbital-induced sleep time at 5 mg/kg, po administered 30 mins before pentobarbital challenge. The class given is functional. The method in brief:
(§4)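 Oral dose to male ddY mice 30 min before pentobarbital-Na 50 mg/kg ip. Sleep time is the interval between loss and recovery of righting reflex (s). Separate drug-naive mice, used once; 10 per group; mean ± SEM; one-way ANOVA with Student-Newman-Keuls.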

The test system of data set [9] is Mus musculus. Description: Anxiolytic-like activity in ddY mouse assessed as time spent in open-sided arms at 1 mg/kg, po for 1 day measured after 1 hr by elevated plus-maze test. The class given is functional. The method in brief:
(§5)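 Elevated plus-maze with two walled arms (6 × 30 × 10 cm) and an 8 × 8 cm central platform; read-out is time (s) in the open-sided arms. 10 mice per group, each used once; mean ± SEM; one-way ANOVA with Student-Newman-Keuls.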

The subject of data set [10] is Mus musculus. Briefly: Anxiolytic-like activity in ddY mouse assessed as ambulatory activity at 1 mg/kg, po for 3 days measured 24 hrs after final drug administration assessed per 5 mins by tilting type ambulometer test. The class given is functional. In outline:
(§6)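 Male ddY mice (7 weeks, 33-36 g) dosed orally once daily (0.1 mL/10 g) for the stated number of days. Plus-maze 24 h after final dose, then ambulatory activity counted for 5 min on a tilting ambulometer immediately after. Animals used once; N per group as tabulated; mean ± SEM; ANOVA with Student-Newman-Keuls.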

The subject of data set [11] is Mus musculus. Briefly: Anxiolytic-like activity in ddY mouse assessed as ambulatory activity at 1 mg/kg, po for 2 days measured 24 hrs after final drug administration assessed per 5 mins by tilting type ambulometer test. The class given is functional. The method in brief: as §6
Data set [12] has as its system Mus musculus. Description: Anxiolytic-like activity in ddY mouse assessed as pentobarbital-induced sleep time at 20 mg/kg, po administered 30 mins before pentobarbital challenge. The class given is functional. The method in brief: as §4
The test system of data set [13] is Mus musculus. Briefly: Toxicity in ddY mouse assessed as body weight gain after repeated administration. The class given is organism-based. Conditions: in vivo.
In data set [14] the test system is Mus musculus. Description: Anxiolytic-like activity in ddY mouse assessed as ambulatory activity at 1 mg/kg, po for 7 days measured 24 hrs after final drug administration assessed per 5 mins by tilting type ambulometer test. The class given is functional. The method in brief: as §6
Data set [15] deals with Mus musculus. Description: Anxiolytic-like activity in ddY mouse assessed as time spent in open-sided arms at 1 mg/kg, po for 7 days measured 24 hrs after final drug administration by elevated plus-maze test. The class given is functional. In outline: as §2
In data set [16] the test system is Mus musculus. Description: Toxicity in ddY mouse assessed as induction of ataxia at 1 mg/kg, po after 1 to 3 hrs. The class given is organism-based. Also on record: dose 1 mg/kg, route oral. To be noted: in vivo.
For data set [17], the system named is Mus musculus. Briefly: Anxiolytic-like activity in ddY mouse assessed as time spent in open-sided arms at 2 mg/kg, po for 1 day measured after 1 hr by elevated plus-maze test. The class given is functional. In outline:
as §5

Data set [18] has as its system Mus musculus. Briefly: Toxicity in ddY mouse assessed as induction of sedation at 20 mg/kg, po after 1 to 3 hrs. Also on record: dose 20 mg/kg, route oral. To be noted: in vivo. The class given is organism-based.
Data set [19] concerns Mus musculus. Description: Anxiolytic-like activity in ddY mouse assessed as number of shuttle per hour at 5 mg/kg, po administered 30 mins before test by discrete shuttle avoidance test. The class given is functional. The method in brief: as §1
In data set [20] the test system is Mus musculus. Briefly: Toxicity in ddY mouse assessed as induction of excitation at 20 mg/kg, po after 1 to 3 hrs. The class given is organism-based. On the set-up: dose 20 mg/kg, route oral. Conditions: in vivo.
The subject of data set [21] is Mus musculus. Briefly: Toxicity in ddY mouse at 1 to 2 mg/kg, po. The class given is organism-based. On the set-up: dose 1-2 mg/kg, route oral. Conditions: in vivo.
For data set [22], the system named is Mus musculus. Description: Anxiolytic-like activity in ddY mouse assessed as number of shuttle per hour at 1 mg/kg, po administered 30 mins before test by discrete shuttle avoidance test. The class given is functional. In outline: as §1
Data set [23] concerns Mus musculus. Briefly: Anxiolytic-like activity in ddY mouse assessed as time spent in open-sided arms at 1 mg/kg, po for 5 days measured 24 hrs after final drug administration by elevated plus-maze test. The class given is functional. In outline: as §2
Data set [24] relates to Mus musculus. Description: Anxiolytic-like activity in ddY mouse assessed as ambulatory activity at 2 mg/kg, po for 1 day measured after 1 hr assessed per 5 mins by tilting type ambulometer test. The class given is functional. In outline: as §3
Data set [25] deals with Mus musculus. Description: Anxiolytic-like activity in ddY mouse assessed as pentobarbital-induced sleep time at 10 mg/kg, po administered 30 mins before pentobarbital challenge. The class given is functional. The method in brief:
as §4

Data set [26] relates to Mus musculus. Briefly: Anxiolytic-like activity in ddY mouse assessed as ambulatory activity at 2 mg/kg, po for 7 days measured 24 hrs after final drug administration assessed per 5 mins by tilting type ambulometer test. The class given is functional. In outline: as §6
Data set [27] is described as follows: Half life in rat. The class given is ADME, organism-based. Conditions: in vivo.
Data set [28] deals with Mus musculus. Description: Anxiolytic-like activity in ddY mouse assessed as pentobarbital-induced sleep time at 0.5 mg/kg, po administered 30 mins before pentobarbital challenge. The class given is functional. The method in brief: as §4
Data set [29] relates to Mus musculus. Briefly: Anxiolytic-like activity in ddY mouse assessed as pentobarbital-induced sleep time at 1 mg/kg, po administered 30 mins before pentobarbital challenge. The class given is functional. The method in brief: as §4
Data set [30] has as its system Mus musculus. Briefly: Anxiolytic-like activity in ddY mouse assessed as time spent in open-sided arms at 2 mg/kg, po for 7 days measured 24 hrs after final drug administration by elevated plus-maze test. The class given is functional. The method in brief:
as §2

Data set [31] deals with Mus musculus. Briefly: Anxiolytic-like activity in ddY mouse assessed as pentobarbital-induced sleep time at 2 mg/kg, po administered 30 mins before pentobarbital challenge. The class given is functional. In outline:
as §4

Data set [32] deals with Mus musculus. Description: Anxiolytic-like activity in ddY mouse assessed as ambulatory activity at 1 mg/kg, po for 5 days measured 24 hrs after final drug administration assessed per 5 mins by tilting type ambulometer test. The class given is functional. The method in brief: as §6
Data set [33] concerns Mus musculus. Briefly: Anxiolytic-like activity in ddY mouse assessed as time spent in open-sided arms at 1 mg/kg, po for 3 days measured 24 hrs after final drug administration by elevated plus-maze test. The class given is functional. In outline:
as §2

Data set [34] concerns Mus musculus. Description: Anxiolytic-like activity in ddY mouse assessed as number of shuttle per hour at 10 mg/kg, po by discrete shuttle avoidance test. The class given is functional. The method in brief:
(§7)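 Male ddY mice (7 weeks, 33-36 g), pretrained and reused, showing stable baselines (150-250 shuttles/h, fewer than 10 shocks per session). Single oral dose immediately before a 60-min discrete shuttle avoidance session of 120 trials. Shuttles were full crossings of the chamber. Drug tests ran 3-4 days apart. Vehicle controls; n=10 per group; mean ± SEM; one- or two-way ANOVA with Student-Newman-Keuls.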

Data set [35] deals with Mus musculus. Description: Anxiolytic-like activity in ddY mouse assessed as number of shocks per hour at 10 mg/kg, po by discrete shuttle avoidance test. The class given is functional. The method in brief:
as §7

The subject of data set [36] is Mus musculus. Briefly: Anxiolytic-like activity in ddY mouse assessed as time spent in open-sided arms at 0.3 mg/kg, po for 7 days measured 24 hrs after final drug administration by elevated plus-maze test. The class given is functional.
Data set [37] concerns Mus musculus. Briefly: Anxiolytic-like activity in ddY mouse assessed as ambulatory activity at 0.3 mg/kg, po for 7 days measured 24 hrs after final drug administration assessed per 5 mins by tilting type ambulometer test. The class given is functional.

For `C[C@@H]1C(=O)O[C@H]2C[C@@]34[C@H]5C[C@@H](C(C)(C)C)[C@]36[C@@H](OC(=O)[C@@H]6O)O[C@@]4(C(=O)O5)[C@]21O` [GINKGOLIDE A], the Activity in the data set with Mus musculus [1] was 1.1; in the data set with Mus musculus [2] it was 1.6; with Mus musculus [3] it was 10.5 s; with Mus musculus [4], 17.8 s; with Mus musculus [5], 39.1; in the data set on Mus musculus [6], “Non-toxic”. In addition, the Activity in the data set on Mus musculus [7] came out at 40.1; in the data set on Mus musculus [8], 3694 s; in the data set on Mus musculus [9], 7.6 s; in the data set on Mus musculus [10], 35.5; with Mus musculus [11], 31.6; in the data set with Mus musculus [12], 3490 s. The Activity result is reported as “Non-toxic” in the data set on Mus musculus [13]; 35.3 in the data set on Mus musculus [14]; 18.6 s in the data set on Mus musculus [15]; “Non-toxic” in the data set with Mus musculus [16]; 5.9 s in the data set on Mus musculus [17]; “Non-toxic” in the data set on Mus musculus [18]. Moreover, the Activity in the data set with Mus musculus [19] was 162.9; with Mus musculus [20], “Non-toxic”; with Mus musculus [21], “Non-toxic”; with Mus musculus [22], 182.8; with Mus musculus [23] it was 17.8 s; in the data set with Mus musculus [24], 35.4. For the same compound, the Activity was 3690 s with Mus musculus [25]; 29.5 with Mus musculus [26]; 3270 s with Mus musculus [28]; 2830 s with Mus musculus [29]; 17.4 s in the data set on Mus musculus [30]; 3510 s in the data set on Mus musculus [31]. In addition, the Activity worked out at 40.1 in the data set on Mus musculus [32] and 12.7 s in the data set with Mus musculus [33]. The half-life in [27] is 1.5 h.
With `CN1C(=O)CN=C(c2ccccc2)c2cc(Cl)ccc21` [DIAZEPAM], the Activity with Mus musculus [14] was found to be 43.1; in the data set on Mus musculus [15], 24.7 s.
Regarding `Cn1c(=O)c2c(ncn2C)n(C)c1=O` [CAFFEINE], the Activity in the data set with Mus musculus [34] is 428.9; in the data set on Mus musculus [35], 3.4.
With `CCOC(=O)c1ncn2c1CN(C)C(=O)c1cc(F)ccc1-2` [FLUMAZENIL], the Activity in the data set on Mus musculus [36] is recorded as 5.5 s; in the data set on Mus musculus [37] it was 31.5.

A word on the half-life: it is how long it takes for the measured level to halve. A higher half-life goes with slow decline.
